ChEMBL document CHEMBL2046422, “Structure-activity relationship of nonacidic quinazolinone inhibitors of human microsomal prostaglandin synthase 1 (mPGES 1)” (J Med Chem, 2012)
Blank lines part the entries; values can stand above or below the molecule they belong to.

How the values were obtained:
[1] = molecular target: T1, Prostaglandin E synthase (Mus musculus) (UniProt Q9JM51); test: Inhibition of mPGES-1 derived from LPS stimulated mouse NIH3T3 cells microsomal fraction using PGH2 as substrate at 5 uM preincubated for 30 mins prior to substrate addition measured after 1 min by LC-MS/MS analysis relative to control
T1 sequence (whole entry): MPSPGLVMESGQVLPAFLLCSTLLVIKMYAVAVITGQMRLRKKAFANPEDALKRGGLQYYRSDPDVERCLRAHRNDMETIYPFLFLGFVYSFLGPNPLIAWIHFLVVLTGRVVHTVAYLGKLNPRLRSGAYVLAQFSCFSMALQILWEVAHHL

[2] = molecular target: T1, Prostaglandin E synthase (Mus musculus); test: Inhibition of mPGES-1 derived from LPS stimulated mouse RAW264.7 cells microsomal fraction using PGH2 as substrate at 5 uM preincubated for 30 mins prior to substrate addition measured after 1 min by LC-MS/MS analysis relative to control
Summary of the method: (§1)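 Microsomes came from RAW 264.7 cells stimulated with LPS for 16 h. They were prepared by sonication and ultracentrifugation in 0.1 M potassium phosphate, pH 7.4, with GSH and protease inhibitors, and resuspended with 2.5 mM GSH; protein was measured by Bradford. Compound was tested at the stated final concentration. PGE₂ was quantified by LC-MS/MS after solid-phase extraction with PGE₂-d₄/PGD₂-d₄ standards; SEM, n ≥ 3.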

[3] = molecular target: T2, Prostaglandin E synthase (Homo sapiens) (UniProt O14684); test: Inhibition of mPGES-1 derived from IL1beta and TNFalpha stimulated human HeLa cells microsomal fraction using PGH2 as substrate at 1 uM preincubated for 30 mins prior to substrate addition measured after 1 min by LC-MS/MS analysis relative to control
T2 sequence (whole entry): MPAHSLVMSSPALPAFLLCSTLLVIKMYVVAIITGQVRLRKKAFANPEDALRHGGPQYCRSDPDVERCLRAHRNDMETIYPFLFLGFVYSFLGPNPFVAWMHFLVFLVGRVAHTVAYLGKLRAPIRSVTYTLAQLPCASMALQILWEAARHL
Summary of the method: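 Microsomes were pelleted by ultracentrifugation and resuspended in buffer with 2.5 mM GSH; protein was measured by Bradford. PGE₂ was read by LC-MS/MS after solid-phase extraction with deuterated standards; n ≥ 3.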

[4] = molecular target: T2, Prostaglandin E synthase (Homo sapiens); test: Inhibition of mPGES-1 in IL1beta and TNFalpha-stimulated human HeLa cells assessed as PGE2 level after 24 hrs by LC-MS/MS analysis; format: cell-based
Summary of the method: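 HeLa cells (2 × 10⁴) were grown 24 h at 37 °C. The medium was then replaced with IL-1β (1 ng/mL) + TNFα (5 ng/mL), or PBS for unstimulated controls, together with compound at 1, 10 or 100 μM, or DMSO, for 24 h at 37 °C. Supernatant PGE₂ was quantified by LC-MS/MS after solid-phase extraction with deuterated standards. Inhibition is percent of DMSO control corrected for unstimulated background, SEM, n ≥ 3.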

[5] = molecular target: Prostaglandin G/H synthase 1 (Homo sapiens) (UniProt P23219); test: Inhibition of COX1 in human whole blood assessed as residual TXB2 level at 10 uM after 1 hr by LC-MS/MS analysis relative to control
Summary of the method: (§2)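 Human venous blood was drawn without additives, and compound was added. Samples clotted at 37 °C for 1 h; negative controls were chilled on ice at once. After 5 min on ice, plasma was separated at 4 °C. It was mixed with H₃PO₄, EDTA, BHT and deuterated internal standards, then put through solid-phase extraction. TXB₂ and PGD₂ were measured by LC-MS/MS, relative to vehicle-treated blood.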

HeLa = test: Cytotoxicity against IL1beta and TNFalpha-stimulated human HeLa cells at 1 to 10 uM after 24 hrs by WST1 assay; format: cell-based
Summary of the method: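 HeLa cells were seeded at 3 × 10³ per well and grown 24 h at 37 °C. They were then stimulated with IL-1β (1 ng/mL) + TNFα (5 ng/mL) while treated with compound at 1, 10 or 100 μM, or DMSO, for 24 h. WST-1 was added for 90–150 min and absorbance read at 450 nm against 620 nm. Viability is percent of DMSO control, SEM, n ≥ 3.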

[6] = molecular target: T1, Prostaglandin E synthase (Mus musculus); test: Inhibition of mPGES-1 derived from LPS stimulated mouse NIH3T3 cells microsomal fraction using PGH2 as substrate at 1 uM preincubated for 30 mins prior to substrate addition measured after 1 min by LC-MS/MS analysis relative to control
[7] = molecular target: Prostaglandin G/H synthase 1 (Homo sapiens) (UniProt P23219); test: Inhibition of COX1 in human whole blood assessed as residual PGD2 level at 10 uM after 1 hr by LC-MS/MS analysis relative to control; summary of the method: as §2
[8] = molecular target: T3, 5-lipoxygenase/FLAP (Homo sapiens) (UniProt P09917+P20292); test: Inhibition of 5-lipoxygenase/FLAP in calcium ionophore-stimulated human whole blood assessed as residual LTB4 level at 10 uM preincubated for 15 mins prior to calcium ionophore-stimulation measured after 15 mins by LC-MS/MS analysis; format: protein-complex assay
Summary of the method: (§3)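 Heparinized human whole blood (500 μL) was preincubated with compound for 15 min at 37 °C. It was then stimulated with 20 μM calcium ionophore A23187 in autologous plasma for 15 min at 37 °C and chilled on ice for 5 min. Plasma was collected by centrifugation at 4 °C. Eicosanoids were recovered by liquid–liquid extraction with deuterated internal standards and quantified by LC-MS/MS (MRM). Levels are relative to vehicle-treated blood.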

[9] = molecular target: T4, Prostaglandin G/H synthase 1 (Ovis aries) (UniProt P05979); test: Inhibition of ovine COX1-mediated PGE2 synthesis using PGH2 as substrate at 1 uM by LC-MS/MS analysis relative to control
T4 sequence (whole entry): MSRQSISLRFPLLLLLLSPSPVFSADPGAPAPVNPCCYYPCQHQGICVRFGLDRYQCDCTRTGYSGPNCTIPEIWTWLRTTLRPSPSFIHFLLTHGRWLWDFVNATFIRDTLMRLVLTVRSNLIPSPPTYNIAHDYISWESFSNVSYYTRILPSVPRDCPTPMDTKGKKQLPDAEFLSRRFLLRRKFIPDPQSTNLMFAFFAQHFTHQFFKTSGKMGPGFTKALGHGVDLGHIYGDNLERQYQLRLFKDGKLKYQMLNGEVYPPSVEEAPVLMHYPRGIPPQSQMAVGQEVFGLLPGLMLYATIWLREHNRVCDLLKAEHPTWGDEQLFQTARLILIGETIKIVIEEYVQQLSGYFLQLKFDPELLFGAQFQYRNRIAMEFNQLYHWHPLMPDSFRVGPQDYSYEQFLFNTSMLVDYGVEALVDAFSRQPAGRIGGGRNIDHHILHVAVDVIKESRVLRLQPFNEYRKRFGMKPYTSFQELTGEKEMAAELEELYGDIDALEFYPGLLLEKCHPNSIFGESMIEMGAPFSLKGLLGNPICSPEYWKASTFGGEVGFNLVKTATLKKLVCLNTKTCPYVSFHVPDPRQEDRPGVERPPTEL
Summary of the method: (§4)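 Direct enzyme test with a COX inhibitor screening kit, run per the kit protocol: COX-1 was ovine, COX-2 human recombinant. […] Prostaglandins were quantified by LC-MS/MS after solid-phase extraction. Mean of n ≥ 3.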

[10] = molecular target: T3, 5-lipoxygenase/FLAP (Homo sapiens); test: Inhibition of 5-lipoxygenase/FLAP in calcium ionophore-stimulated human whole blood assessed as 5(s)HETE level at 10 uM preincubated for 15 mins prior to calcium ionophore-stimulation measured after 15 mins by LC-MS/MS analysis; format: protein-complex assay; set-up: scale not given: the % may be the effect or the level left; summary of the method: as §3
[11] = molecular target: T5, Prostaglandin G/H synthase 2 (Homo sapiens) (UniProt P35354); test: Inhibition of COX2 in LPS-stimulated human whole blood assessed as residual PGF2alpha level at 100 uM preincubated for 15 mins prior to LPS-stimulation measured after 24 hrs by LC-MS/MS analysis relative to control
T5 sequence (whole entry): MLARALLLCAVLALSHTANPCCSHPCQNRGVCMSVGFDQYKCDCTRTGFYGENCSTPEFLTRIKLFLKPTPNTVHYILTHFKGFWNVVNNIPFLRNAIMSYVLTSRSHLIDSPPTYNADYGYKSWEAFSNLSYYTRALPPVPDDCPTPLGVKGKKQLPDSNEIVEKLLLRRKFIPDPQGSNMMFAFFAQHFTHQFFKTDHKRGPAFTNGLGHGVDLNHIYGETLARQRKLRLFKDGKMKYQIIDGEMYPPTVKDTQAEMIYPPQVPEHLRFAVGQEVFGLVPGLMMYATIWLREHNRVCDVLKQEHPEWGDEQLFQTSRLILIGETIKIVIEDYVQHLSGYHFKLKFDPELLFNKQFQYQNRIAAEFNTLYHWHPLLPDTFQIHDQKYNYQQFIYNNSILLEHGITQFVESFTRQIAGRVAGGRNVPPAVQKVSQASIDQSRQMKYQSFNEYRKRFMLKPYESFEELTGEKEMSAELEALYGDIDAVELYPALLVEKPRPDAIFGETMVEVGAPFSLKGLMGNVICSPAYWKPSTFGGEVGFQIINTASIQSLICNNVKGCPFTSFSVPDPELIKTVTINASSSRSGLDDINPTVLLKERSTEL
Summary of the method: (§5)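 Human whole blood received compound in DMSO plus acetylsalicylic acid (10 μg/mL) to block COX-1, 15 min at 37 °C. LPS (10 μg/mL final) in autologous plasma was added to induce COX-2/mPGES-1, and blood was incubated 24 h at 37 °C. Samples were chilled on ice 5 min, and plasma prostaglandins were extracted by solid-phase extraction and quantified by LC-MS/MS. Values are relative to vehicle.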

[12] = molecular target: T5, Prostaglandin G/H synthase 2 (Homo sapiens); test: Inhibition of human recombinant COX2-mediated PGE2 synthesis using PGH2 as substrate at 1 uM by LC-MS/MS analysis relative to control; summary of the method: as §4
[13] = molecular target: T3, 5-lipoxygenase/FLAP (Homo sapiens); test: Inhibition of 5-lipoxygenase/FLAP in calcium ionophore-stimulated human whole blood assessed as residual 12(s)HETE level at 10 uM preincubated for 15 mins prior to calcium ionophore-stimulation measured after 15 mins by LC-MS/MS analysis; format: protein-complex assay; summary of the method: as §3
[14] = molecular target: T5, Prostaglandin G/H synthase 2 (Homo sapiens); test: Inhibition of COX2 in LPS-stimulated human whole blood assessed as residual PGE2 level at 100 uM preincubated for 15 mins prior to LPS-stimulation measured after 24 hrs by LC-MS/MS analysis relative to control; summary of the method: as §5
[15] = molecular target: T3, 5-lipoxygenase/FLAP (Homo sapiens); test: Inhibition of 5-lipoxygenase/FLAP in calcium ionophore-stimulated human whole blood assessed as residual (+/-)11HETE level at 10 uM preincubated for 15 mins prior to calcium ionophore-stimulation measured after 15 mins by LC-MS/MS analysis; format: protein-complex assay; summary of the method: as §3
[16] = molecular target: T3, 5-lipoxygenase/FLAP (Homo sapiens); test: Inhibition of 5-lipoxygenase/FLAP in calcium ionophore-stimulated human whole blood assessed as residual 15(s)HETE level at 10 uM preincubated for 15 mins prior to calcium ionophore-stimulation measured after 15 mins by LC-MS/MS analysis; format: protein-complex assay; summary of the method: as §3
[17] = molecular target: T1, Prostaglandin E synthase (Mus musculus); test: Inhibition of mPGES-1 derived from LPS stimulated mouse RAW264.7 cells microsomal fraction using PGH2 as substrate at 1 uM preincubated for 30 mins prior to substrate addition measured after 1 min by LC-MS/MS analysis relative to control; summary of the method: as §1

Chain of Prostaglandin G/H synthase 1 (Homo sapiens) (P23219 whole entry): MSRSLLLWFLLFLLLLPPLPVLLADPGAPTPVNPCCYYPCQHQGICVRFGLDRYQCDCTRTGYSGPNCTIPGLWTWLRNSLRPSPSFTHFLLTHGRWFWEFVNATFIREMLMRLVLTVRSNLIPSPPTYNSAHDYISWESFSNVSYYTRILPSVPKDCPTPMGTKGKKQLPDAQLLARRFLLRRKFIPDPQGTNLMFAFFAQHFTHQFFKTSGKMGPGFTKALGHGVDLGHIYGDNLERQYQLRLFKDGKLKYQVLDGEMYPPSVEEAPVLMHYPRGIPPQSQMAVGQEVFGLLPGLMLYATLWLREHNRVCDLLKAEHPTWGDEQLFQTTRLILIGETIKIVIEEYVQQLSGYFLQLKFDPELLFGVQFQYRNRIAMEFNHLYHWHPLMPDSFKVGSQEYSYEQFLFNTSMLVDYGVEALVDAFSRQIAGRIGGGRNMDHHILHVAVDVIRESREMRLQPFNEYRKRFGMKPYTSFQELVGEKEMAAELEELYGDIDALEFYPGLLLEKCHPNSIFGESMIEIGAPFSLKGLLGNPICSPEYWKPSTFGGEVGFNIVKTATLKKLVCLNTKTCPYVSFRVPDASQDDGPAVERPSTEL

Structure (SMILES): CCCCCCC(Sc1nc(Cl)cc(Nc2cccc(C)c2C)n1)C(=O)O (stereo not given)
inhibition [1]: 62.9%
inhibition [2]: 66.2%

Structure (SMILES): CCCc1nc2ccc(NC(=O)C3CC3)cc2c(=O)n1Cc1ccc(-c2cccc(OC)c2)cc1
inhibition [3]: 15.9%

Structure (SMILES): Cc1ccccc1C(=O)Nc1cc2c(=O)n(Cc3ccccc3)c(C)nc2cc1N1CCCC1
inhibition [3]: 37.1%

Structure (SMILES): O=C(Cn1cnc2ccccc2c1=O)Nc1ccccc1Cl
inhibition [3]: < 0%

Structure (SMILES): Cc1ccc(-c2cc(C(F)(F)F)nn2-c2ccc(S(N)(=O)=O)cc2)cc1
inhibition [4]: Dose-dependent effect

More lines, main results first:

inhibition [3]: 15.6%
Structure (SMILES): CCCc1nc2ccc(NC(=O)c3cccs3)cc2c(=O)n1Cc1ccc(-c2cccc(Cl)c2)cc1

inhibition [3]: 18.8%
Structure (SMILES): CCCc1nc2ccc(NC(=O)C(C)(C)C)cc2c(=O)n1Cc1ccc(-c2cccc(Cl)c2)cc1

inhibition [3]: 14.1%
Structure (SMILES): CCCc1nc2ccc(NC(=O)Nc3ccccc3Cl)cc2c(=O)n1Cc1ccccc1Cl

inhibition [3]: 61.3%
Structure (SMILES): CCCc1nc2ccc(NC(=O)c3ccccc3Cl)cc2c(=O)n1Cc1ccc(-c2ccccc2OC)cc1

Activity [5]: 86.1%
inhibition [6]: 6.6%
Activity [7]: 89%
Activity [8]: 91.3%
inhibition [9]: 16.1%
Activity [10]: 88.1%
Activity [11]: 73.4%
inhibition [12]: < 0%
Activity [13]: 82.7%
Activity [14]: 34.2%
Activity [15]: 75.4%
Activity [16]: 78.3%
inhibition [17]: 15.2%
Structure (SMILES): CCCc1nc2ccc(NC(=O)c3ccccc3Cl)cc2c(=O)n1Cc1ccccc1Cl
Activity (HeLa): Non-toxic

inhibition [3]: 14.8%
Structure (SMILES): CCCc1nc2ccc(NC(C)=O)cc2c(=O)n1Cc1ccc(-c2cccc(Cl)c2)cc1
